Results from different studies.
Protocols differ between the studies behind these lines.

SMILES	cell line	assay	conditions	IC50
O=C1CCP(=[Se])(c2ccccc2)CC1	SW-620	cell growth or viability, MTT	72 h	> 100 µM
N.N.[Cl][Pt][Cl]	MCF7	cell growth or viability, MTT	48 h	9.9 µM
O=C(NCc1ccc(O)cc1)c1cn(Cc2ccc(F)cc2)c2ccc(Oc3ccccc3)cc2c1=O	MCF7	cell growth or viability, MTT	48 h	78.5 µM
N.N.[Cl][Pt][Cl]	SW-620	cell growth or viability, MTT	72 h	6.7 µM
CC[C@H](C)[C@H](NC(=O)[C@H](CCCCN)NC(=O)[C@H](CCCCN)NC(=O)[C@H](CC(C)C)NC(=O)[C@H](CCCCN)NC(=O)[C@H](CCCCN)NC(=O)[C@H](Cc1ccccc1)NC(=O)[C@H](Cc1ccccc1)NC(=O)[C@H](CCCNC(=N)N)NC(=O)[C@H](CCCNC(=N)N)NC(=O)[C@@H](NC(=O)[C@H](CCCCN)NC(=O)[C@H](CCCNC(=N)N)NC(=O)[C@@H](NC(=O)[C@@H](N)Cc1ccc(O)cc1)[C@@H](C)CC)[C@@H](C)CC)C(=O)N[C@@H](CC(C)C)C(=O)N[C@@H](CCCCN)C(=O)N[C@@H](CCCCN)C(N)=O	THP-1	cell growth or viability, resazurin	–	5.2 µM
Cc1sc2c(c1C)C(c1ccc(Cl)cc1)=N[C@@H](CC(N)=O)c1nnc(C)n1-2	MP46	cell growth or viability, ATP luminescence	72 h	0.109 µM
S=P1(c2ccccc2)CCCCC1	SW-620	cell growth or viability, MTT	72 h	> 100 µM
O=C(NCc1ccc(F)cc1)c1cn(Cc2ccc(C(F)(F)F)cc2)c2ccc(Oc3ccccc3)cc2c1=O	MCF7	cell growth or viability, MTT	24 h	8.32 µM
COc1ccc2c(c1OC)CN1CCc3cc4c(cc3[C@@H]1C2)OCO4	HepaRG	reactive oxygen species, inhibitor	16 h	2.69 µM
CC[C@@]1(O)C(=O)OCc2c1cc1n(c2=O)Cc2cc3ccccc3nc2-1	MP46	cell growth or viability, ATP luminescence	72 h	0.21 µM
O=C(NCc1ccccc1)c1cn(Cc2ccc(C(F)(F)F)cc2)c2ccc(Oc3ccccc3)cc2c1=O	MCF7	cell growth or viability, MTT	–	< 12 µM
CC(C)[C@H](NC(=O)[C@H](Cc1c[nH]c2ccccc12)NC(=O)[C@H](Cc1c[nH]cn1)NC(=O)[C@H](CCCNC(=N)N)NC(=O)[C@H](CCCNC(=N)N)NC(=O)[C@H](Cc1c[nH]c2ccccc12)NC(=O)[C@H](Cc1c[nH]c2ccccc12)NC(=O)[C@H](Cc1c[nH]cn1)NC(=O)[C@H](Cc1c[nH]c2ccccc12)NC(=O)[C@H](CCCNC(=N)N)NC(=O)[C@@H](N)CCCCN)C(=O)N[C@H](C(=O)N[C@@H](Cc1c[nH]c2ccccc12)C(N)=O)C(C)C	THP-1	cell growth or viability, MTT	–	103 µM
